ChEMBL document CHEMBL3867483, “Gaining in pan-affinity towards sigma 1 and sigma 2 receptors. SAR studies on arylalkylamines” (Bioorg Med Chem, 2017)

Assays:
[1] = target: Sigma non-opioid intracellular receptor 1 (Cavia porcellus, UniProt Q60492); assay: Displacement of [3H]-(+)-pentazocine from sigma 1 receptor in guinea pig cerebral cortex membranes after 120 mins by scintillation counting analysis; set-up: species or system Membrane
[2] = Displacement of [3H]-DTG from sigma 2 receptor in rat liver membranes after 120 mins by scintillation counting analysis; assay type: cell membranes, Membrane
How it was run: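 Rat liver homogenate (150 μg) incubated 120 min at room temperature with 3 nM [3H]-DTG in 50 mM Tris-HCl pH 8.0. Excess unlabeled (+)-pentazocine masked S1R, and high unlabeled DTG defined nonspecific binding. Compound at 10^-10 to 10^-5 M final, in duplicate. Filtered through PEI-presoaked filtermats and counted by scintillation. IC50 from nonlinear regression, converted to Ki by Cheng-Prusoff; mean ± SEM of three experiments.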

[3] = Selectivity ratio of Ki for sigma 2 receptor in rat liver membranes to Ki for sigma 1 receptor in guinea pig cerebral cortex membranes; assay type: cell membranes
How it was run: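 Ratio computed as Ki at S2R (rat liver, [3H]-DTG with S1R masked by (+)-pentazocine) divided by Ki at S1R (guinea pig cortex, [3H](+)-pentazocine). Both Ki values come from Cheng-Prusoff conversion of IC50s from 120 min displacement assays, each the mean of three experiments.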

Chain of Sigma non-opioid intracellular receptor 1 (Q60492 whole entry): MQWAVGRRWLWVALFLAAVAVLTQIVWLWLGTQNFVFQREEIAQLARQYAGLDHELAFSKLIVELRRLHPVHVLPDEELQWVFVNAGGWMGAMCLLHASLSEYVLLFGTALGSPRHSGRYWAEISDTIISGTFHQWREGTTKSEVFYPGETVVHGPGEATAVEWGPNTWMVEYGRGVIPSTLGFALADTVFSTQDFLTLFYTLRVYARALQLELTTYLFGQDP

Compound	Ki [1] [nM]	Ki [2] [nM]	Ratio Ki [3]
COc1cccc(C(C)CCN(C)C)c1 (stereo not given)	239	864	3.62
CC(CCN1CCOCC1)c1ccccc1 (racemic)	85	71	1.2
CC(CCN(C)C)c1ccc2ccccc2c1 (racemic)		43.8	22
COc1ccc(C(C)CCN2CCCCC2)cc1 (racemic)	20	58	2.9
CC(CCN1CCC(Cc2ccccc2)CC1)c1ccccc1 (racemic)		6.5	3.1
COc1cccc(C(C)CCN2CCCCC2)c1 (racemic)	36	35	0.97
CC(CCN1CCC(Cc2ccccc2)CC1)c1ccc2ccccc2c1 (racemic)	19	144	7.6
CC(CCN1CCCCC1)c1ccc2ccccc2c1 (racemic)	1.5	50	33.3
COc1ccc(C(C)CCN(C)C)cc1 (racemic)	116	255	2.2
CC(CCN1CCCCC1)c1ccccc1 (racemic)	46	56	1.22
COc1ccc(C(C)CCN2CCC(Cc3ccccc3)CC2)cc1 (racemic)	3.5	18	5.14
COc1cccc(C(C)CCN2CCOCC2)c1 (racemic)	137	92	0.67
COc1cccc(C(C)CCN2CCC(Cc3ccccc3)CC2)c1 (racemic)	2.9	14	4.83
CC(CCN1CCOCC1)c1ccc2ccccc2c1 (racemic)	5.4	33	6.1
CC(CCN(C)C)c1ccccc1 (racemic)	427	> 1000	
COc1ccc(C(C)CCN2CCOCC2)cc1 (racemic)	76	68	0.89
